These results are taken from ChEMBL document CHEMBL5108058 (J Med Chem, 2022).

Structures are written as SMILES. Bounds are passed on as bounds.

For data set [1], the system named is SARS-CoV-2. Briefly: Antiviral activity against SARS-Cov2 […] infected in Calu-3 cells assessed as reduction in viral particle release measured after 24 hrs. It counts as functional, organism-based. The settings on record: Severe acute respiratory syndrome coronavirus 2, Calu-3, 24 h.
The subject of data set [2] is SARS-CoV-2. Put plainly: Antiviral activity against SARS-CoV-2-GHB-03021/2020 infected in African green monkey Vero E6 cells assessed as reduction in cytopathic effect pre-infected with virus on day 0 followed by compound addition on day 1 and measured after 4 days post infection in presence of CP-100356 by MTS assay. The class given is functional, organism-based. The settings on record: Severe acute respiratory syndrome coronavirus 2, GHB-03021/2020, Vero C1008.

In data set [3] the test system is SARS-CoV-2. Briefly: Antiviral activity against SARS-CoV-2-BetaCoV/belgium/GHB-03021/2020 infected in human Huh-7 cells assessed as reduction in cytopathic effect pre-infected with virus on day 0 followed by compound addition on day 1 and measured after 4 days post infection by MTT assay. The settings on record: Severe acute respiratory syndrome coronavirus 2, BetaCoV/belgium/GHB-03021/2020, Huh-7. It counts as functional, organism-based. Background: Damage to the host cells serves as the signal in cytopathic effect assays.

Data set [4] concerns SARS-CoV-2. Put plainly: Antiviral activity against SARS-CoV-2-alphaB.1.1.7 infected in human A549 cells expressing ACE2 and TMPRSS2 assessed as reduction in cytopathic effect pre-infected with virus on day 0 followed by compound addition on day 1 and measured after 4 days post infection by MTS assay. It counts as functional, organism-based. The settings on record: Severe acute respiratory syndrome coronavirus 2, alphaB.1.1.7, A549.

Another data set relates to Vero C1008. Briefly: Cytotoxicity against African green monkey Vero E6 cells assessed as reduction in cell viability. The class given is toxicity, cell-based. The settings on record: chlorocebus sabaeus. The method in brief:
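VeroE6-eGFP cells maintained in DMEM with 10% FBS and G418. Compound toxicity measured without virus by standard MTS assay in parallel with the antiviral test. At least two independent dose–response curves.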

Data set [5] can be described thus: Tmax in CD-1 mouse plasma at 25 mg/kg, INH using nebulizer measured at 0.25 to 24 hrs. It counts as ADME, organism-based. As to conditions: in vivo, inhaled_or_intranasal, time 0.25-24 hrs. The essentials: (§1)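 Male outbred CD-1 mice, 4 weeks old. Compound in a DOPS liposomal formulation (1 mM DOPS final), 25 mg/kg by nebulizer inhalation. Mice euthanized at 0.25, 0.5, 1, 2, 4, 8 and 24 h for heart blood (EDTA plasma), bronchoalveolar lavage and lung homogenate. ELF levels derived from BALF by urea method; non-compartmental PK analysis.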

The nature of data set [6]: Cmax in CD-1 mouse plasma at 25 mg/kg, INH using nebulizer measured at 0.25 to 24 hrs. The class given is ADME, organism-based. The arrangement: dose 25 mg/kg, time 0.25-24 hrs, route inh. The settings on record: in vivo, inhaled_or_intranasal. The essentials: as §1
Data set [7] can be described thus: AUC (0 to t) in CD-1 mouse plasma at 25 mg/kg, INH using nebulizer measured at 0.25 to 24 hrs. It counts as ADME, organism-based. The settings on record: in vivo, inhaled_or_intranasal. Further details: time lower 0.25 hrs, dose 25 mg/kg, time upper 24 hrs, route inh. The method in brief: as §1
Data set [8] can be described thus: Observed apparent volume of distribution in CD-1 mouse plasma at 25 mg/kg, INH using nebulizer measured at 0.25 to 24 hrs. It counts as ADME, organism-based. The settings on record: in vivo, inhaled_or_intranasal, time 0.25-24 hrs. The essentials: as §1
Data set [9] can be described thus: Apparent oral clearance in CD-1 mouse plasma at 25 mg/kg, INH using nebulizer measured at 0.25 to 24 hrs. The class given is ADME, organism-based. The settings on record: time 0.25-24 hrs. The method in brief: as §1
Data set [10] is described as follows: Cmax in CD-1 mouse BALF at 25 mg/kg, INH using nebulizer measured at 5 hrs. The class given is ADME, organism-based, Bronchoalveolar lavage. Further details: time 5 hrs, dose 25 mg/kg, route inh. The settings on record: in vivo, inhaled_or_intranasal.
Data set [11] is described as follows: AUC (0 to t) in CD-1 mouse BALF at 25 mg/kg, INH using nebulizer measured at 5 hrs. The class given is ADME, organism-based, Bronchoalveolar lavage. As to conditions: in vivo, inhaled_or_intranasal. The arrangement: dose 25 mg/kg, time 5 hrs, route inh.
Data set [12] can be described thus: Cmax in CD-1 mouse Epithelial lining fluid at 25 mg/kg, INH using nebulizer measured at 0.25 to 24 hrs. Further details: time lower 0.25 hrs, dose 25 mg/kg, time upper 24 hrs, route inh. The settings on record: in vivo, inhaled_or_intranasal. It counts as ADME, organism-based. The essentials: as §1
Data set [13] is described as follows: AUC (0 to t) in CD-1 mouse Epithelial lining fluid at 25 mg/kg, INH using nebulizer measured at 0.25 to 24 hrs. The class given is ADME, organism-based. Further details: time upper 24 hrs, dose 25 mg/kg, time lower 0.25 hrs, route inh. As to conditions: in vivo, inhaled_or_intranasal. The essentials:
as §1

Data set [14] can be described thus: Cmax in CD-1 mouse lung at 25 mg/kg, INH using nebulizer measured at 0.25 to 24 hrs. Further details: dose 25 mg/kg, time 0.25-24 hrs, route inh. As to conditions: inhaled or intranasal. The class given is ADME, organism-based. The method in brief:
as §1

The nature of data set [15]: Tmax in CD-1 mouse plasma at 100 mg/kg, po measured at 0.5 to 3 hrs. It counts as ADME, organism-based. The settings on record: in vivo, time 0.5-3 hrs. The essentials:
(§2)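 Male CD-1 mice, 4 weeks old, given 100 mg/kg by intragastric gavage in DOPS liposomal formulation (1 mM DOPS final). Tail-vein blood sampled at 0.5, 1 and 3 h; terminal heart blood, BALF and lungs at 5 h. EDTA plasma kept at −80 °C until analysis; parameters by non-compartmental analysis.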

Data set [16] can be described thus: Cmax in CD-1 mouse plasma at 100 mg/kg, po measured at 0.5 to 3 hrs. Further details: time 0.5-3 hrs, dose 100 mg/kg, route po. As to conditions: in vivo. It counts as ADME, organism-based. The method in brief:
as §2

Data set [17] is described as follows: AUC (0 to t) in CD-1 mouse plasma at 100 mg/kg, po measured at 0.5 to 3 hrs. It counts as ADME, organism-based. The arrangement: time lower 0.5 hrs, dose 100 mg/kg, time upper 3 hrs, route po. The settings on record: in vivo. The method in brief:
as §2

Data set [18] in a line: Observed apparent volume of distribution in CD-1 mouse plasma at 100 mg/kg, po measured at 0.5 to 3 hrs. The class given is ADME, organism-based. The settings on record: in vivo, time 0.5-3 hrs. The essentials: as §2
Data set [19] is described as follows: Half life in CD-1 mouse plasma at 100 mg/kg, po measured at 0.5 to 3 hrs. It counts as ADME, organism-based. As to conditions: in vivo, time 0.5-3 hrs. The method in brief:
as §2

Data set [20] in a line: MRT in CD-1 mouse plasma at 100 mg/kg, po measured at 0.5 to 3 hrs. It counts as ADME, organism-based. As to conditions: in vivo, time 0.5-3 hrs. The essentials: as §2
A short description of data set [21]: Oral bioavailability in CD-1 mouse at 100 mg/kg measured at 0.5 to 3 hrs. The class given is ADME, organism-based. As to conditions: in vivo, time 0.5-3 hrs. The essentials: as §2
For data set [22], the system named is SARS-CoV-2. Put plainly: Antiviral activity against SARS-Cov2 […] infected in Calu-3 cells assessed as viral plaque reduction. The class given is functional, organism-based. The settings on record: Severe acute respiratory syndrome coronavirus 2, Calu-3.

As usually defined, the EC50 is the concentration giving half of the maximal effect. What is called CC50 is the concentration that lowers cell viability or growth by half. One may read the Tmax as the time at which the peak concentration occurs. One may read the Cmax as the peak of the concentration-time curve. Broadly, the CL/F is clearance divided by bioavailability, as obtained after extravascular dosing. Broadly, the MRT is a mean duration of stay, worked out from the concentration-time curve. By bioavailability is commonly meant dose-corrected exposure relative to a reference, in per cent. Take `CC(C)(C)OC(=O)Nc1cccn([C@@H](CC2CC2)C(=O)N[C@@H](C[C@@H]2CCNC2=O)C(=O)C(=O)NCc2ccccc2)c1=O`: the EC50 in the data set on SARS-CoV-2 [1] amounted to 2400 nM; in the data set on SARS-CoV-2 [2], 1300 nM; with SARS-CoV-2 [3] it was 3.4 µM; in the data set with SARS-CoV-2 [4], 840 nM. Besides, the CC50 in the data set on Vero C1008 was > 100 µM. Besides, the values for the Tmax in data set [5] and in data set [15] were 19.8 min and 2.5 h, respectively. The Cmax is 236.47 ng/mL in [6]; 2330.33 ng/mL in [10]; 433.52 µg/mL in [12]; 262000 ng/g in [14]; 357 ng/mL in data set [16]. Also, the AUCt in [7] stood at 2896.63 ng·h/mL; in data set [11], 5162.2 ng·h/mL; in data set [13], 1042.34 µg·h/mL; in data set [17] it was 1061.49 ng·h/mL. For the same molecule, the Vz/F in data set [8] worked out at 141.07 L/kg; in data set [18] it was 131.34 L/kg. Moreover, the CL/F in data set [9] was 83.9 mL/min/kg. The same molecule showed a t1/2 in data set [19] of 1.3 h. Moreover, in [20], the MRT was 2.57 h. The bioavailability in [21] is 17%.
On to `CC(C)(C)OC(=O)Nc1cccn(C(CC2CC2)C(=O)N[C@@H](C[C@@H]2CCNC2=O)C(=O)C(=O)NCc2ccccc2)c1=O` (mixture of isomers), for which the EC50 with SARS-CoV-2 [22] stood at 4 µM.
